Legend:
[1] = biological target: T1, Androgen receptor (Homo sapiens, UniProt P10275); assay: Displacement of [3H]DHT from androgen receptor expressed in MDA-MB-453 cells; type: cell-based
T1 sequence (P10275 whole entry): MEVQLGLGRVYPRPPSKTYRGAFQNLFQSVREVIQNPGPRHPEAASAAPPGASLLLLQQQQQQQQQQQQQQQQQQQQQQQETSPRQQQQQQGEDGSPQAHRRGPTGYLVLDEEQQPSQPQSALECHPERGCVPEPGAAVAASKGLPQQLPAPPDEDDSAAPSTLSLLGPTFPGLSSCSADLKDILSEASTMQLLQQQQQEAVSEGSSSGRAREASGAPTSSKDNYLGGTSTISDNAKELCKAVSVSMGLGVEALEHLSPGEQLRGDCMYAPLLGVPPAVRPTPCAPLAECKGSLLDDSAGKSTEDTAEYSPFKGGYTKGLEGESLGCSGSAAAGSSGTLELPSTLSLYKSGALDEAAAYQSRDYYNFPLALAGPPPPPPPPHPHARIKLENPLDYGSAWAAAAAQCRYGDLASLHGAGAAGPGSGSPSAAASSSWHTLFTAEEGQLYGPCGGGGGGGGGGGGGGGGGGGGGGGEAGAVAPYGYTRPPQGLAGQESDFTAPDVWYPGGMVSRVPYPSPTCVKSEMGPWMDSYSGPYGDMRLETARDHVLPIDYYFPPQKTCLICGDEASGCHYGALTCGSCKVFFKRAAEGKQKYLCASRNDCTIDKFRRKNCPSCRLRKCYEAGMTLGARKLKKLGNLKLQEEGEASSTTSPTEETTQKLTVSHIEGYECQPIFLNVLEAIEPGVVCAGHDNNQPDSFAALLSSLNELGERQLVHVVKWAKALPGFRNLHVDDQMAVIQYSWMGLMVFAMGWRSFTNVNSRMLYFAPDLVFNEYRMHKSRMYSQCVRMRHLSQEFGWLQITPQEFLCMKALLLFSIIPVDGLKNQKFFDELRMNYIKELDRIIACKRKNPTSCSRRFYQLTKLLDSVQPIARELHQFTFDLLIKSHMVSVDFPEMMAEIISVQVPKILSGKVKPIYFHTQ

[2] = biological target: T1, Androgen receptor; assay: Agonist activity at androgen receptor expressed in C2C12 mouse cells by luciferase reporter transactivation assay; type: functional, cell-based
[3] = system: Rattus norvegicus; assay: Stimulation of levator ani muscle weight in Sprague-Dawley rat at 1 mg/kg, po after 14 days; type: functional
How it was run: (§1)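 Mature male rats were castrated two weeks before treatment. Compound was given […] once daily for two weeks, then levator ani muscle and ventral prostate were weighed. Weights are expressed as percent of a sham-operated, vehicle-treated intact control group, ±SEM.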

[4] = system: Rattus norvegicus; assay: Stimulation of ventral prostate tissue weight in Sprague-Dawley rat at 1 mg/kg, po after 14 days; type: functional, Prostate gland; how it was run: as §1
[5] = system: Rattus norvegicus; assay: Stimulation of ventral prostate tissue weight in Sprague-Dawley rat at 0.3 mg/kg, sc after 14 days; type: functional, Prostate gland; conditions: route subcutaneous
How it was run: (§2)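 Mature male rats were castrated two weeks before dosing. Testosterone propionate was given subcutaneously for two weeks, then levator ani muscle and ventral prostate were weighed. Weights are expressed as percent of a sham-operated, vehicle-treated intact control group, ±SEM.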

[6] = system: Rattus norvegicus; assay: Stimulation of levator ani muscle weight in Sprague-Dawley rat at 0.3 mg/kg, sc after 14 days; type: functional; conditions: route subcutaneous; how it was run: as §2

Structure (SMILES) | Ki [1] | EC50 [2] | other results
CC[C@@H]1[C@@H]2[C@@H](O)CCN2C(=O)N1c1ccc(C#N)c(Cl)c1C | 1.6 nM | 7.1 nM | –
Cc1c(N2C(=O)N3CC[C@H](O)[C@H]3[C@@H]2C(F)(F)F)ccc(C#N)c1Cl | 0.9 nM | 2.5 nM | –
Cc1c(N2C[C@@H]3[C@H](O)CC[C@@H]3C2=O)ccc(C#N)c1Cl | – | 20 nM | Activity [3]: 45%; Activity [4]: 6%
Cc1c(N2C(=O)N3CC[C@H](O)[C@H]3[C@H]2C(F)(F)F)ccc(C#N)c1Cl | 1.9 nM | 48 nM | –
CC[C@@H]1[C@@H]2[C@H](O)CCN2C(=O)N1c1ccc(C#N)c(Cl)c1C | 2.3 nM | 7.4 nM | –
Cc1c(N2C(=O)N3CC[C@@H](O)[C@H]3[C@H]2C(C)C)ccc(C#N)c1Cl | 23 nM | 108 nM | –
CC1=C(c2ccc(C#N)c(Cl)c2C)C(=O)N2CC[C@H](O)[C@@H]12 | – | 2 nM | –
CCC(=O)O[C@H]1CC[C@H]2[C@@H]3CCC4=CC(=O)CC[C@]4(C)[C@H]3CC[C@]12C [TESTOSTERONE PROPIONATE] | – | – | Activity [5]: 68%; Activity [6]: 70%

From ChEMBL document CHEMBL1145402, “Discovery of potent and muscle selective androgen receptor modulators through scaffold modifications” (J Med Chem, 2007)
